Measurements from ChEMBL document CHEMBL1157494, “Reduction in post-prandial hyperglycemic excursion through alpha-glucosidase inhibition by beta-acetamido carbonyl compounds” (Bioorg Med Chem Lett, 2008).
Activity calls are given as the source filed them. No cut-off for these calls is given here.

Experiments:
[1] = organism: Rattus norvegicus; assay: Inhibition of rat intestinal alpha-glucosidase activity at 50 ug
Method in brief: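 Rat intestinal α-glucosidase assayed in vitro. Compound added as 50 µg from a 5 mg/mL DMSO stock. Percent inhibition run in triplicate and given as mean SD.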

[2] = Inhibition of rat intestinal alpha-glucosidase activity
[3] = test system: Rattus norvegicus; assay: Antihyperglycemic activity in Wistar rat assessed as reduction in postprandial blood glucose rise at 100 mg/kg, po by carbohydrate tolerance test; format: functional, organism-based; parameters: dose 100 mg/kg
Method in brief: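 Rats housed at 22 °C under a 12 h light-dark cycle, six per group, then fasted overnight. Basal plasma glucose was measured by glucose oxidase on retro-orbital EDTA blood. Compounds were suspended in normal saline and given orally at 100 mg/kg; controls received saline only. Delta-glycemia was read at 30–120 min, shown as mean SD and compared by ANOVA with Bonferroni.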

Row | Compound | inhibition [1] | IC50 [2] | Activity [3]
1 | CC(=O)NC(CC(=O)c1ccc([N+](=O)[O-])cc1)c1ccc([N+](=O)[O-])cc1 (centres undefined) | 52.7% |  | 
2 | CC(=O)NC(CC(=O)c1ccccc1)c1ccc([N+](=O)[O-])cc1 (centres undefined) | 72.2% | 25.6 µM | 
3 | C[C@H]1O[C@H](O[C@H]2[C@H](O)[C@@H](O)[C@@H](O[C@H]3[C@H](O)[C@@H](O)[C@H](O)O[C@@H]3CO)O[C@@H]2CO)[C@H](O)[C@@H](O)[C@@H]1N[C@H]1C=C(CO)[C@@H](O)[C@H](O)[C@H]1O |  |  | Active

More lines, main results first:

Row | inhibition [1] | IC50 [2] | Compound | Activity [3]
4 | 95.1% | 5.53 µM | CC(=O)NC(CC(=O)c1ccc(Br)cc1)c1ccc(C)cc1 (centres undefined) | Active
5 | 2.7% |  | CC(=O)NC(CC(=O)c1ccc(Br)cc1)c1ccc(F)cc1 (centres undefined) | 
6 | 60.1% | 72.8 µM | CC(=O)NC(CC(=O)c1ccc(F)cc1)c1ccc(O)cc1 (centres undefined) | 
7 | 55.1% |  | CC(=O)NC(CC(=O)c1ccc(F)cc1)c1ccc(F)cc1 (centres undefined) | 
8 | 85% | 9.07 µM | CC(=O)NC(CC(=O)c1ccc([N+](=O)[O-])cc1)c1ccc(C)cc1 (centres undefined) | Active
